Assay outcomes: PubChem BioAssay, several laboratories
Sampled rows, rich in hits. Any-hit rate of the full collection: about 2%.
Hck-Nef inh: human Hck-Nef kinase inhibition. 220,000 tested, 0.68% active. inhibition, % at 20 µM. Recombinant Hck-YEEI plus Nef, Z-Lyte FRET kinase assay. P08631;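 active = Hck-Nef kinase inhibition above about 50%, limit read from the data; inactive = inhibition below that limit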
Target sequence (P08631 whole entry, looked up): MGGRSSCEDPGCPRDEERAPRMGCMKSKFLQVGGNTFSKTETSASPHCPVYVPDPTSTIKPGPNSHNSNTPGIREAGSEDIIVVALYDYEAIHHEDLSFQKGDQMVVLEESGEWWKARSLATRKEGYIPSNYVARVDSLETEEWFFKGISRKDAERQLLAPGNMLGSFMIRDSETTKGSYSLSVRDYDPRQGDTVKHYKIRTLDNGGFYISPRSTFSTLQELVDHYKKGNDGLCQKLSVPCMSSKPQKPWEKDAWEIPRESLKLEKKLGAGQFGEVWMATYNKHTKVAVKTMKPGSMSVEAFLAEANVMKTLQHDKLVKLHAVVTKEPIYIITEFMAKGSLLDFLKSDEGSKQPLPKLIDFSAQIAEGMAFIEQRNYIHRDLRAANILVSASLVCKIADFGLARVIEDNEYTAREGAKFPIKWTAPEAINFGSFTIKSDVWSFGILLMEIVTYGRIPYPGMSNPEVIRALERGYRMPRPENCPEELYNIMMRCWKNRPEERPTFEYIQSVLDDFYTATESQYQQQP
eIF4E-4G inh: eIF4E/eIF4G interaction inhibition in translation initiation; P63073+Q04637; TR-FRET eIF4E-eIF4GI(517-606) binding, 2 h; inhibition, % at 21.7 µM; 220,000 tested, 0.37% active; AID 782
14-3-3 Bad PPI: disrupts binding of bovine 14-3-3 zeta to phospho-Bad peptide | TR-FRET 14-3-3zeta/Dy647-pBad peptide displacement, 1 h | 220,000 tested, 0.71% active | inhibition, % at 21.7 µM;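 active = inhibition above about 70%, limit read from the data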
NCF1 inh: inhibitors of human p47phox binding. P14598. p47phox/p22phox peptide binding, fluorescence polarization, 2 h. inhibition, % at 24.7 µM. 220,000 tested, 0.53% active. AID 1274
Diaph act CS: diaphorase activation or chemical reduction counter-screen | 190,000 tested, 0.005% active | activation factor at 20 µM | Diaphorase/resazurin coupled assay, resorufin fluorescence, 16 min; hits give high values; 1 = vehicle wells, 0 = NADH-free wells;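 active = diaphorase activity raised at least twofold by the compound at 20 µM; inactive = activation factor below 2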
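Test system: Clostridium kluyveri diaphorase, purified enzyme; input: enzyme 0.07 U/mL final; buffer or medium: 50 mM HEPES pH 7.4 with 4.542 mM MgCl2, 0.005% Tween 20; also added: 0.114 mM NADH and 0.1 mM resazurin, final amounts; schedule: 16 min enzyme reaction, ambient temperature; technique: fluorescence of resorufin, 544 nm excitation, 590 nm emission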
A number is an active result; [ ] = another dose, or the depositor's remark.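 Rule for the calls, unless noted: active = inhibition above about 30% (limit read from the data); inactive = the rest.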

Results for COc1cccc(N(C(=O)Cn2nnc(-c3cccs3)n2)C(C(=O)NC2CCCCC2)c2ccncc2)c1 (configuration not stated) ?
Hck-Nef inh: inactive; eIF4E-4G inh: inactive; 14-3-3 Bad PPI: inactive; NCF1 inh: 46; Diaph act CS: inactive

What do the screens show for `COc1cccc(F)c1C(=O)NC(=O)Nc1ccc2nc(C)oc2c1`?
Hck-Nef inh: inactive; eIF4E-4G inh: inactive; 14-3-3 Bad PPI: inactive; NCF1 inh: inactive

Results for CCc1ccc(N2C(=O)CC(N3CCN(Cc4ccc5c(c4)OCO5)CC3)C2=O)cc1 (configuration not stated) ?
Hck-Nef inh: inactive; eIF4E-4G inh: inactive; 14-3-3 Bad PPI: inactive; NCF1 inh: inactive; Diaph act CS: inactive

Results for CC(C)CC(=O)N1CCN(Cc2ccccc2[N+](=O)[O-])CC1 ?
Hck-Nef inh: inactive; eIF4E-4G inh: inactive; 14-3-3 Bad PPI: inactive; NCF1 inh: inactive; Diaph act CS: inactive

How did Cc1nc2c(C)cccc2cc1C(=O)N/N=C/c1ccc(C(=O)O)cc1 do in these assays?
Hck-Nef inh: inactive; eIF4E-4G inh: inactive; 14-3-3 Bad PPI: 87; NCF1 inh: inactive; Diaph act CS: inactive

Results for O=c1c(-c2ccccc2)coc2c(CN3CCCC3)c(O)ccc12 ?
Hck-Nef inh: inactive; eIF4E-4G inh: 76; 14-3-3 Bad PPI: inactive; NCF1 inh: inactive; Diaph act CS: inactive

Results for Cc1ccc(CNC(=O)/C=C/c2ccc(S(=O)(=O)N3CCOCC3)cc2)cc1 ?
Hck-Nef inh: inactive; eIF4E-4G inh: inactive; 14-3-3 Bad PPI: inactive; NCF1 inh: inactive; Diaph act CS: inactive

Results for CC(N=C1NC(C)(C)Cc2ccccc21)C(=O)O (configuration not stated) ?
Hck-Nef inh: inactive; eIF4E-4G inh: inactive; 14-3-3 Bad PPI: 91; NCF1 inh: inactive; Diaph act CS: inactive

What do the screens show for `COCCN1C=C(C(=O)OC)C(c2ccccc2Cl)C(C(=O)OC)=C1`?
Hck-Nef inh: 153.1; eIF4E-4G inh: inactive; 14-3-3 Bad PPI: inactive; NCF1 inh: inactive; Diaph act CS: inactive

What do the screens show for `C=C1c2cc3c(cc2NC(=S)N1Cc1ccccc1)OCO3`?
Hck-Nef inh: inactive; eIF4E-4G inh: inactive; 14-3-3 Bad PPI: inactive; NCF1 inh: inactive

Results for C/C(=C/CCC(C)C1CCC2(C)C3CCC4C(C)(C)C(=O)CCC4(C)C3=CCC12C)C(=O)O (configuration not stated) ?
Hck-Nef inh: inactive; eIF4E-4G inh: inactive; 14-3-3 Bad PPI: inactive; NCF1 inh: inactive

What do the screens show for `Cc1ccc(NC(=O)NC(=O)CN2C(=O)NC3(CCCCCCC3)C2=O)c(C)c1`?
Hck-Nef inh: inactive; eIF4E-4G inh: inactive; 14-3-3 Bad PPI: 71; NCF1 inh: inactive; Diaph act CS: inactive

How did COc1ccc(OC)c(Nc2ncnc3sc(-c4ccccc4)cc23)c1 do in these assays?
Hck-Nef inh: inactive; eIF4E-4G inh: 38; 14-3-3 Bad PPI: 80[fluorescence artefact?]; NCF1 inh: inactive; Diaph act CS: inactive

Results for O=c1oc2ccc(Br)cc2cc1S(=O)(=O)c1ccc(F)cc1 ?
Hck-Nef inh: inactive; eIF4E-4G inh: inactive; 14-3-3 Bad PPI: inactive; NCF1 inh: inactive; Diaph act CS: inactive

How did Cc1nc(NC(=O)c2ccc(-c3cc4ccccc4oc3=O)cc2)ccc1Br do in these assays?
Hck-Nef inh: inactive; eIF4E-4G inh: inactive; 14-3-3 Bad PPI: inactive; NCF1 inh: inactive; Diaph act CS: inactive

Results for COc1ccc(C2NC(c3ccc(OC)cc3OC)C(C)C(=O)C2C)c(OC)c1 (configuration not stated) ?
Hck-Nef inh: inactive; eIF4E-4G inh: inactive; 14-3-3 Bad PPI: inactive; NCF1 inh: inactive; Diaph act CS: inactive

How did Cc1c(O)c(CN2CCCCC2)cc2c3c(c(=O)oc12)CCC3 do in these assays?
Hck-Nef inh: inactive; eIF4E-4G inh: inactive; 14-3-3 Bad PPI: inactive; NCF1 inh: inactive; Diaph act CS: inactive

What do the screens show for `Cc1cc(N2CCN(C)CC2)nc2ccc(NC(=S)N3CCCCC3)cc12`?
Hck-Nef inh: inactive; eIF4E-4G inh: inactive; 14-3-3 Bad PPI: inactive; NCF1 inh: inactive; Diaph act CS: inactive

What do the screens show for `N#CC(=C=[N-])c1nc2ccccc2nc1-[n+]1cccc(NC(=O)c2ccccc2)c1`?
Hck-Nef inh: inactive; eIF4E-4G inh: inactive; 14-3-3 Bad PPI: inactive; NCF1 inh: 53

What do the screens show for `Cc1cc(=O)oc2cc(OC(=O)CCN3C(=O)c4ccccc4C3=O)ccc12`?
Hck-Nef inh: inactive; eIF4E-4G inh: inactive; 14-3-3 Bad PPI: inactive; NCF1 inh: inactive; Diaph act CS: inactive

Results for Cc1ccc(NC(=O)CCC(=O)N/N=C/c2cccs2)cc1 ?
Hck-Nef inh: inactive; eIF4E-4G inh: inactive; 14-3-3 Bad PPI: 86; NCF1 inh: inactive; Diaph act CS: inactive

Results for CCc1ccccc1NC(=O)C1CC(c2ccc(F)cc2)=NO1 (configuration not stated) ?
Hck-Nef inh: inactive; eIF4E-4G inh: inactive; 14-3-3 Bad PPI: inactive; NCF1 inh: 33; Diaph act CS: inactive

How did COC(=O)c1ccc(COc2ccc(/C=N/Nc3cccc(C(=O)O)c3)cc2)cc1 do in these assays?
Hck-Nef inh: inactive; eIF4E-4G inh: inactive; 14-3-3 Bad PPI: inactive; NCF1 inh: inactive

Results for CCN1C(c2ccccc2)=C(c2ccccc2)S/C1=C/C=C1\SC(=S)N(C)C1=O ?
Hck-Nef inh: inactive; eIF4E-4G inh: inactive; 14-3-3 Bad PPI: inactive; NCF1 inh: 42; Diaph act CS: inactive

Results for CN1CCN(CC(=O)N2CCn3c4c(c5cc(C6CCCCC6)ccc53)CCCC42)CC1 (configuration not stated) ?
Hck-Nef inh: inactive; eIF4E-4G inh: inactive; 14-3-3 Bad PPI: inactive; NCF1 inh: 31; Diaph act CS: inactive

How did N#Cc1cccnc1Oc1ccccc1 do in these assays?
Hck-Nef inh: inactive; eIF4E-4G inh: inactive; 14-3-3 Bad PPI: inactive; NCF1 inh: inactive

What do the screens show for `Cc1ccc(NC2=C/C(=N\S(=O)(=O)c3cccs3)c3ccccc3C2=O)c(C)c1`?
Hck-Nef inh: inactive; eIF4E-4G inh: inactive; 14-3-3 Bad PPI: inactive; NCF1 inh: inactive; Diaph act CS: inactive

How did COc1ccc(C(=O)/C=C/C(=O)N(CC(=O)NC2CCCCC2)Cc2ccc(F)cc2)c(O)c1 do in these assays?
Hck-Nef inh: inactive; eIF4E-4G inh: inactive; 14-3-3 Bad PPI: inactive; NCF1 inh: 33; Diaph act CS: inactive

Results for O=C(O)c1cccc(-c2ccc(/C=c3/sc4nc5ccccc5n4c3=O)o2)c1 ?
Hck-Nef inh: inactive; eIF4E-4G inh: 39.3; 14-3-3 Bad PPI: inactive; NCF1 inh: inactive

How did COc1cccc(OC)c1OCC(O)CN1CCN(c2ccccc2)CC1 (configuration not stated) do in these assays?
Hck-Nef inh: inactive; eIF4E-4G inh: inactive; 14-3-3 Bad PPI: 72; NCF1 inh: inactive; Diaph act CS: inactive

How did O=C(NCc1ccc(F)cc1)c1c2c(nc3ccccc13)CCC2 do in these assays?
Hck-Nef inh: inactive; eIF4E-4G inh: 36; 14-3-3 Bad PPI: inactive; NCF1 inh: inactive; Diaph act CS: inactive

What do the screens show for `COc1ccc(-c2oc(NC(=O)c3ccc(C)cc3)c(C#N)c2-c2ccc(OC)cc2)cc1`?
Hck-Nef inh: inactive; eIF4E-4G inh: inactive; 14-3-3 Bad PPI: 87[fluorescence artefact?]; NCF1 inh: inactive; Diaph act CS: inactive
